PubChem BioAssay
Values without a mark were called inactive. Calls of active or inactive are those of the source.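 How the source made its calls, unless noted: active means viability at or below 30% in both replicate assays; inconclusive means viability at or below 30% in just one of the two assays; inactive means the rest.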

Assay: HUVEC growth inhibition – cell-based, human, primary screen (AID 575);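 further: 100% = median of untreated cell wells with 0.1% DMSO on each plate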
Details: HUVEC proliferation, CellTiter-Glo luminescence, 72 h; at 10 µM; stronger effect = lower value
Outline: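 Test system: primary human umbilical vein endothelial cells. Quantity: 1250 cells/well. Compound: single 10 µM dose, 0.1% DMSO, from 5x medium stock. Timing: 72 h treatment at 37 °C. Detection: ATP-based CellTiter-Glo luminescent read. Benchmarks: vehicle and MePR control wells. Format: 384-well plates coated with collagen.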

With `CCCCn1cnc2c(cnn2-c2ccc(Cl)cc2)c1=O` as the molecule, how does the viability read?
The viability was 99.4%.

Which viability does the source give for `Cc1ccc(N2CCN(C(=O)c3ccccc3Br)CC2)c(C)c1` here?
Its viability is 93%.

For `COc1cccc(CN2CCN(C(=O)c3ccco3)CC2)c1OC`, which viability is on record?
Its viability is 118%.

For `CCOC(=O)c1nnn(CC(=O)Nc2cccc(OC)c2)c1C(=O)OCC`, which viability is on record?
The viability was 100%.

Which viability does the source give for `O=C(CCN1C(=O)c2ccccc2C1=O)OCN1C(=O)c2ccccc2C1=O` here?
The viability was 97.7%.

With `COc1ccccc1CC1(C)NC(=O)N(CC(=O)Nc2cc(C)on2)C1=O` (stereo not given) as the molecule, how does the viability read?
The viability was 106%.

Which viability does the source give for `c1ccc(CNc2c3c(nc4ncnn24)CCCC3)nc1` here?
The viability was 109%.

With `Cc1cc(C(=O)OCCO)c(C#N)c(N)n1` as the molecule, how does the viability read?
The viability was 95.9%.

For `CN(c1ccccc1)S(=O)(=O)c1ccc(C(=O)OCC(=O)N2CCOCC2)cc1`, which viability is on record?
The viability was 106%.

With `CCC1C(=O)n2nc(-c3ccccc3)cc2N=C1C` (stereo not given) as the molecule, how does the viability read?
Its viability is 86.9%.

With `NC(=O)c1c(NC(=O)CSc2nnc(-c3ccco3)n2-c2ccccc2)sc2c1CCC2` as the molecule, how does the viability read?
The viability was 56.5%.

For `CCN(Cc1cc2ccccc2[nH]c1=O)S(=O)(=O)c1ccccc1`, which viability is on record?
Its viability is 98.4%.

Which viability does the source give for `CCOC(=O)C1CCCN(Cc2nc(N)nc(Nc3ccc(C)cc3)n2)C1` (stereo not given) here?
Its viability is 80%.

With `COc1cccc(NC(=O)CSc2nnc(-c3cccs3)n2C)c1` as the molecule, how does the viability read?
The viability was 116%.

Which viability does the source give for `O=C(Nc1cccc(C(=O)N2CCOCC2)c1)c1cccnc1` here?
Its viability is 91%.

For `C=CCn1c(=O)[nH]c2cc(C(=O)N3CCN(c4cc(C)ccc4C)CC3)ccc2c1=O`, which viability is on record?
The viability was 71.7%.

With `COc1ccc(C2/C(=C(/O)c3cnn(-c4ccccc4)c3C)C(=O)C(=O)N2CCN(C)C)cc1OC` (stereo not given) as the molecule, how does the viability read?
Its viability is 102%.

With `COCCN(C(=O)Cn1nnc2ccccc21)C(C(=O)NC1CCCC1)c1cc(OC)ccc1OC` (stereo not given) as the molecule, how does the viability read?
Its viability is 101%.

For `O=C(OCC(=O)N1CCc2ccccc21)C1=COCCO1`, which viability is on record?
Its viability is 88.4%.

With `O=C(CCn1c(=O)sc2ccccc21)NC1=NCCS1` as the molecule, how does the viability read?
The viability was 94.6%.

For `CC(C)COC(=O)C1[C@H]2C(=O)N(Cc3cccs3)C[C@]23C=C[C@H]1O3` (stereo not given in full), which viability is on record?
The viability was 110%.

With `O=C(Cn1nnc(-c2cccc(C(F)(F)F)c2)n1)NC(=O)NCc1ccco1` as the molecule, how does the viability read?
Its viability is 98.3%.

With `Cn1c(=O)c(C(=O)Nc2cccnc2)c(O)c2ccccc21` as the molecule, how does the viability read?
The viability was 105%.

Which viability does the source give for `O=S(=O)(c1cccc(-c2nnco2)c1)N1CCCC1` here?
The viability was 114%.

For `CCOc1ccc2c(c1)sc1nc(C(=O)OC)cc(=O)n12`, which viability is on record?
The viability was 104%.

With `O=C(c1cccn2c(=O)c3cc(Cl)ccc3nc12)N1CCOCC1` as the molecule, how does the viability read?
Its viability is 98%.

Which viability does the source give for `CC1(C)CNC(=O)CC(C)(C)N1O` here?
Its viability is 101%.

For `O=C(CSc1nnnn1C1CCCC1)Nc1cccc(NC(=O)c2ccco2)c1`, which viability is on record?
The viability was 96.7%.

With `Cc1onc(-c2ccccc2)c1C(=O)Nc1ccnn1C1CCCCC1` as the molecule, how does the viability read?
Its viability is 91.3%.

For `O=C1C(c2ccncc2)=C(O)c2ccccc21`, which viability is on record?
Its viability is 73.6%.

Which viability does the source give for `CC(NC(=O)Cc1cccs1)c1ccc2c(c1)OCO2` (stereo not given) here?
The viability was 108%.

For `O=C(c1cnn2c(C(F)F)cc(C3CC3)nc12)N1CCOCC1`, which viability is on record?
The viability was 107%.

Which viability does the source give for `COc1ccc(-c2cc(C(F)F)n3ncc(C(=O)NCC4CCCO4)c3n2)cc1` (stereo not given) here?
Its viability is 82.7%.

For `Cn1c(SCC(=O)Nc2ccc3c(c2)oc2ccccc23)nnc1-c1ccccc1`, which viability is on record?
The viability was 53.1%.

For `COC(=O)Nc1ccc(S(=O)(=O)N(C)CC(F)(F)C(F)F)cc1`, which viability is on record?
The viability was 107%.

For `Cc1cccc(C2CC(c3ccc(Br)cc3)Nc3nc(N)nn32)c1` (stereo not given), which viability is on record?
Its viability is 72.6%.

With `Cc1cnc(C(=O)OCC(=O)Nc2ccc(Cl)cc2Cl)cn1` as the molecule, how does the viability read?
Its viability is 90.5%.

With `CCOC(=O)C1CCN(C(=O)c2ccc(OC)cc2OC)CC1` as the molecule, how does the viability read?
Its viability is 110%.

Which viability does the source give for `CN(Cc1ccccc1)Cc1c[nH]c2ccccc12` here?
The viability was 79.7%.

Which viability does the source give for `CCN(C(=O)COC(=O)c1cc(C)n(-c2ccc(F)cc2)c1C)C1CCS(=O)(=O)C1` (stereo not given) here?
The viability was 103%.

Assay: H69AR cell proliferation blockers – human, duplicate replicates, primary screen (AID 580;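 active means viability at or under a set limit in both replicates, limit being median viability minus 3 SD, cut at about 48% in these data, passing the limit was not always enough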;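 further: 100% = mean luminescence of untreated wells and 0% = no signal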)
Details: H69AR lung tumor cells viability, ATP luminescence, 72 h; at 10 µM; stronger effect = lower value

Which viability does the source give for `CCCCn1cnc2c(cnn2-c2ccc(Cl)cc2)c1=O` here?
The viability was 86.1%.

Which viability does the source give for `Cc1ccc(N2CCN(C(=O)c3ccccc3Br)CC2)c(C)c1` here?
The viability was 89.2%.

Which viability does the source give for `COc1cccc(CN2CCN(C(=O)c3ccco3)CC2)c1OC` here?
Its viability is 103%.

For `CCOC(=O)c1nnn(CC(=O)Nc2cccc(OC)c2)c1C(=O)OCC`, which viability is on record?
Its viability is 83.7%.

With `O=C(CCN1C(=O)c2ccccc2C1=O)OCN1C(=O)c2ccccc2C1=O` as the molecule, how does the viability read?
Its viability is 91.8%.

For `COc1ccccc1CC1(C)NC(=O)N(CC(=O)Nc2cc(C)on2)C1=O` (stereo not given), which viability is on record?
The viability was 92.7%.

With `c1ccc(CNc2c3c(nc4ncnn24)CCCC3)nc1` as the molecule, how does the viability read?
The viability was 85.2%.

For `Cc1cc(C(=O)OCCO)c(C#N)c(N)n1`, which viability is on record?
The viability was 92.1%.

For `CN(c1ccccc1)S(=O)(=O)c1ccc(C(=O)OCC(=O)N2CCOCC2)cc1`, which viability is on record?
The viability was 111%.

For `CCC1C(=O)n2nc(-c3ccccc3)cc2N=C1C` (stereo not given), which viability is on record?
The viability was 99%.

With `NC(=O)c1c(NC(=O)CSc2nnc(-c3ccco3)n2-c2ccccc2)sc2c1CCC2` as the molecule, how does the viability read?
Its viability is 28.9% (active).

For `CCN(Cc1cc2ccccc2[nH]c1=O)S(=O)(=O)c1ccccc1`, which viability is on record?
Its viability is 87.1%.

With `CCOC(=O)C1CCCN(Cc2nc(N)nc(Nc3ccc(C)cc3)n2)C1` (stereo not given) as the molecule, how does the viability read?
Its viability is 87.4%.

With `COc1cccc(NC(=O)CSc2nnc(-c3cccs3)n2C)c1` as the molecule, how does the viability read?
Its viability is 97.5%.

Which viability does the source give for `O=C(Nc1cccc(C(=O)N2CCOCC2)c1)c1cccnc1` here?
Its viability is 91.2%.

For `C=CCn1c(=O)[nH]c2cc(C(=O)N3CCN(c4cc(C)ccc4C)CC3)ccc2c1=O`, which viability is on record?
Its viability is 41.3% (active).

Which viability does the source give for `COc1ccc(C2/C(=C(/O)c3cnn(-c4ccccc4)c3C)C(=O)C(=O)N2CCN(C)C)cc1OC` (stereo not given) here?
Its viability is 101%.

For `COCCN(C(=O)Cn1nnc2ccccc21)C(C(=O)NC1CCCC1)c1cc(OC)ccc1OC` (stereo not given), which viability is on record?
The viability was 93.9%.

With `O=C(OCC(=O)N1CCc2ccccc21)C1=COCCO1` as the molecule, how does the viability read?
The viability was 86.1%.

For `O=C(CCn1c(=O)sc2ccccc21)NC1=NCCS1`, which viability is on record?
Its viability is 91.6%.

Which viability does the source give for `CC(C)COC(=O)C1[C@H]2C(=O)N(Cc3cccs3)C[C@]23C=C[C@H]1O3` (stereo not given in full) here?
The viability was 91.1%.

With `O=C(Cn1nnc(-c2cccc(C(F)(F)F)c2)n1)NC(=O)NCc1ccco1` as the molecule, how does the viability read?
Its viability is 74.1%.

Which viability does the source give for `Cn1c(=O)c(C(=O)Nc2cccnc2)c(O)c2ccccc21` here?
The viability was 88.4%.

For `O=S(=O)(c1cccc(-c2nnco2)c1)N1CCCC1`, which viability is on record?
The viability was 95.4%.

Which viability does the source give for `CCOc1ccc2c(c1)sc1nc(C(=O)OC)cc(=O)n12` here?
The viability was 84.8%.

For `O=C(c1cccn2c(=O)c3cc(Cl)ccc3nc12)N1CCOCC1`, which viability is on record?
Its viability is 116%.

Which viability does the source give for `CC1(C)CNC(=O)CC(C)(C)N1O` here?
Its viability is 95.6%.

With `O=C(CSc1nnnn1C1CCCC1)Nc1cccc(NC(=O)c2ccco2)c1` as the molecule, how does the viability read?
The viability was 110%.

With `Cc1onc(-c2ccccc2)c1C(=O)Nc1ccnn1C1CCCCC1` as the molecule, how does the viability read?
Its viability is 90.6%.

Which viability does the source give for `O=C1C(c2ccncc2)=C(O)c2ccccc21` here?
The viability was 82.2%.

For `CC(NC(=O)Cc1cccs1)c1ccc2c(c1)OCO2` (stereo not given), which viability is on record?
The viability was 99.9%.

For `O=C(c1cnn2c(C(F)F)cc(C3CC3)nc12)N1CCOCC1`, which viability is on record?
The viability was 113%.

For `COc1ccc(-c2cc(C(F)F)n3ncc(C(=O)NCC4CCCO4)c3n2)cc1` (stereo not given), which viability is on record?
The viability was 73.6%.

With `Cn1c(SCC(=O)Nc2ccc3c(c2)oc2ccccc23)nnc1-c1ccccc1` as the molecule, how does the viability read?
Its viability is 69.4%.

With `COC(=O)Nc1ccc(S(=O)(=O)N(C)CC(F)(F)C(F)F)cc1` as the molecule, how does the viability read?
Its viability is 93.1%.

With `Cc1cccc(C2CC(c3ccc(Br)cc3)Nc3nc(N)nn32)c1` (stereo not given) as the molecule, how does the viability read?
The viability was 87.6%.

Which viability does the source give for `Cc1cnc(C(=O)OCC(=O)Nc2ccc(Cl)cc2Cl)cn1` here?
Its viability is 103%.

Which viability does the source give for `CCOC(=O)C1CCN(C(=O)c2ccc(OC)cc2OC)CC1` here?
The viability was 106%.

With `CN(Cc1ccccc1)Cc1c[nH]c2ccccc12` as the molecule, how does the viability read?
The viability was 89.8%.

With `CCN(C(=O)COC(=O)c1cc(C)n(-c2ccc(F)cc2)c1C)C1CCS(=O)(=O)C1` (stereo not given) as the molecule, how does the viability read?
Its viability is 103%.
